Data set [1] has as its system Trypanosoma brucei rhodesiense. The data set can be described thus: Antitrypanosomal activity against Trypanosoma brucei rhodesiense STIB900 infected in rat L6 cells after 72 hrs by alamar blue assay. The format is functional, organism-based.
A short description of data set [2]: Inhibition of Trypanosoma brucei brucei LAPT1 assessed as [3H]-pentamidine uptake after 120 secs by scintillation counting. In a few lines: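 LAPT1 transport: late-log trypanosomes from HMI-9/10% FBS culture washed into pH 7.3 HEPES-bicarbonate-glucose buffer; 1 μM final [³H]-pentamidine uptake over 120 s with competitor. Uptake terminated with 2 mM ice-cold pentamidine and oil centrifugation; counted by scintillation, Ki from sigmoid curves; triplicate, at least three separate occasions.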

Data set [3] relates to Trypanosoma brucei brucei. The data set can be described thus: Resistance factor, ratio of EC50 for diminazene aceturate-resistant TbAT1 gene-deficient Trypanosoma brucei brucei AT1-KO to EC50 for wild type Trypanosoma brucei brucei Lister 427. The class given is functional. In a few lines: (§1)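 Resistance factor is the EC50 in the resistant line (TbAT1-KO or B48) divided by the EC50 in wild-type s427. […] Resistant and wild-type EC50s were compared by Student t-test.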

Data set [4] in a line: Selectivity index, ratio of EC50 for rat L6 cells to EC50 for Trypanosoma brucei rhodesiense STIB900. The format is toxicity, cell-based. Conditions: for selectivity ratio: L6 cells, read-out: Ratio EC50. A digest of the protocol:
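Ratio of EC₅₀ in L6 cells to EC₅₀ against T. b. rhodesiense STIB900, both from Alamar blue assays.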

The subject of the next data set is L6. The data set can be described thus: Cytotoxicity against rat L6 cells after 72 hrs by alamar blue assay. The format is cell-based.
A short description of data set [5]: Selectivity index, ratio of EC50 for human HEK cells to EC50 for wild type Trypanosoma brucei brucei Lister 427. The class given is toxicity, cell-based, HEK293. The conditions noted are these: for selectivity ratio: HEK cells, read-out: Ratio EC50. A digest of the protocol: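 Ratio of EC₅₀ in HEK cells to EC₅₀ in wild-type T. b. brucei s427, both from resazurin assays.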

Data set [6] relates to Trypanosoma brucei brucei. The data set can be described thus: Resistance factor, ratio of EC50 for diminazene-, pentamidine-, and melaminophenyl arsenical-resistant HAPT1-deficient Trypanosoma brucei brucei B48 to EC50 for wild type Trypanosoma brucei brucei Lister 427. The format is functional. A digest of the protocol:
as §1

Data set [7] deals with Trypanosoma brucei brucei. The data set can be described thus: Antitrypanosomal activity against diminazene-, pentamidine-, and melaminophenyl arsenical-resistant HAPT1-deficient Trypanosoma brucei brucei B48 after 3 days by alamar blue assay. The format is functional, organism-based. A digest of the protocol:
(§2)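 Bloodstream-form T. b. brucei (wild-type s427; TbAT1-KO, made from s427 by TbAT1 deletion; B48, selected from TbAT1-KO in vitro on pentamidine, lacking functional HAPT1). Cells were exposed to compound for 48 h, then resazurin (Alamar blue) was added for a further 24 h. A single fluorescence reading gave EC50.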

Data set [8] deals with Trypanosoma brucei brucei. The data set can be described thus: Antitrypanosomal activity against diminazene aceturate-resistant TbAT1 gene-deficient Trypanosoma brucei brucei AT1-KO after 3 days by alamar blue assay. The format is functional, organism-based. In a few lines: as §2
The subject of data set [9] is Trypanosoma brucei brucei. The data set can be described thus: Antitrypanosomal activity against wild type Trypanosoma brucei brucei Lister 427 after 3 days by alamar blue assay. The class given is functional, organism-based. A digest of the protocol: as §2
The nature of data set [10]: Cytotoxicity against human HEK cells after 3 days by alamar blue assay. The conditions noted are these: Homo sapiens, HEK293, 72 h. The format is cell-based, HEK293. In a few lines:
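Human embryonic kidney cells tested by resazurin (Alamar blue) assay: 48 h with compound, then 24 h more after dye addition, single reading; EC₅₀ derived.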

The mark [11] stands for this setting: Trypanosoma brucei, STIB900, 72 h.
Setting [12] is: Trypanosoma brucei, AT1-KO, 72 h.
The mark [13] stands for this setting: Trypanosoma brucei, Lister 427, 72 h.

Each structure is given as a SMILES string. Bounds are passed on as bounds.

As to `Cc1ccc(C[P+](c2ccccc2)(c2ccccc2)c2ccccc2)cc1.[Br-]`, the EC50 in data set [1] was found to be 364 nM; with L6 (l6), 12900 nM; in data set [7], 22 nM; in data set [8], 33 nM; in data set [9] it was 43 nM. Also, in data set [2], the Ki was found to be 25000 nM. The “Ratio EC50” value is 0.8 in data set [3], 35.5 in data set [4] (l6), more than 7000 in data set [5] (hek293) and 0.5 in data set [6].

For the compound `O=C(c1ccc(C[P+](c2ccccc2)(c2ccccc2)c2ccccc2)cc1)c1ccc(C[P+](c2ccccc2)(c2ccccc2)c2ccccc2)cc1.[Br-].[Br-]`, the EC50 in data set [1] (setting [11]) is 260 nM; in data set [10], more than 300000 nM; with L6 (Rattus norvegicus, L6, 72 h) it was 73300 nM; in [7] (Trypanosoma brucei, B48, 72 h), 380 nM; in [8] (setting [12]), 360 nM; in [9] (setting [13]), 240 nM. Moreover, the Ki in data set [2] was determined as 49000 nM. The “Ratio EC50” value in data set [3] was determined as 1.5; in [6] it was 1.6. The selectivity ratio was 282 in data set [4] and more than 1250 in data set [5].

For the compound `Cc1ccccc1[P+](Cc1ccc(C(=O)c2ccc(C[P+](c3ccccc3)(c3ccccc3)c3ccccc3C)cc2)cc1)(c1ccccc1)c1ccccc1.[Br-].[Br-]`, the EC50 in [1] (setting [11]) was determined as 160 nM; in data set [10], 214000 nM; with L6 (Rattus norvegicus, L6, 72 h) it was 14000 nM; in [7] (Trypanosoma brucei, B48, 72 h), 220 nM; in data set [8] (setting [12]) it was 240 nM; in [9] (setting [13]), 200 nM. In addition, the “Ratio EC50” value came out at 1.2 in data set [3] and 1.1 in data set [6]. The selectivity ratio was 88 in data set [4] and 1100 in [5].

As for `CCC[P+](Cc1ccc(Oc2ccc(C[P+](CCC)(c3ccccc3)c3ccccc3)cc2)cc1)(c1ccccc1)c1ccccc1.[Br-].[Br-]`, the EC50 was found to be 567 nM in [1] (setting [11]); 233000 nM in data set [10]; 2900 nM in the data set with L6 (Rattus norvegicus, L6, 72 h); 300 nM in [7] (Trypanosoma brucei, B48, 72 h); 280 nM in data set [8] (setting [12]); 250 nM in data set [9] (setting [13]). The figures for the “Ratio EC50” value in data set [3] and in data set [6] were 1.1 and 1.2, respectively. The figures for the selectivity ratio in data set [4] and in data set [5] were 5 and 914, respectively.

For `O=C(c1ccc(C[P+](c2ccc(Cl)cc2)(c2ccc(Cl)cc2)c2ccc(Cl)cc2)cc1)c1ccc(C[P+](c2ccc(Cl)cc2)(c2ccc(Cl)cc2)c2ccc(Cl)cc2)cc1.[Br-].[Br-]`, the concentration for a half-maximal effect (EC50) was 410 nM in data set [1] (setting [11]); 63000 nM in data set [10]; 7200 nM with L6 (Rattus norvegicus, L6, 72 h); 950 nM in [7] (Trypanosoma brucei, B48, 72 h); 1370 nM in data set [8] (setting [12]); 940 nM in data set [9] (setting [13]). For the same compound, the “Ratio EC50” value stood at 1.5 in data set [3] and 1 in data set [6]. Also, the selectivity ratio in data set [4] was 18; in data set [5] it was 67.

For `Cc1cccc([P+](Cc2ccc(Oc3ccc(C[P+](c4cccc(C)c4)(c4cccc(C)c4)c4cccc(C)c4)cc3)cc2)(c2cccc(C)c2)c2cccc(C)c2)c1.[Br-].[Br-]`, the EC50 in [1] (setting [11]) is 488 nM; in data set [10] it was 45400 nM; in the data set on L6 (Rattus norvegicus, L6, 72 h), 942 nM; in data set [7] (Trypanosoma brucei, B48, 72 h), 88 nM; in data set [8] (setting [12]), 43 nM; in data set [9] (setting [13]) it was 57 nM. Besides, the “Ratio EC50” value in data set [3] was determined as 0.7; in data set [6] it was 1.5. Besides, the selectivity ratio was 1.9 in data set [4] and 792 in data set [5].

Turning to `C[P+](C)(Cc1ccc(CCc2ccc(C[P+](C)(C)c3ccccc3)cc2)cc1)c1ccccc1.[Br-].[Br-]`, the EC50 was 1200 nM in data set [1] (setting [11]); more than 300000 nM in data set [10]; 48600 nM in the data set with L6 (Rattus norvegicus, L6, 72 h); 1800 nM in data set [7] (Trypanosoma brucei, B48, 72 h); 2620 nM in data set [8] (setting [12]); 2590 nM in data set [9] (setting [13]). Besides, the “Ratio EC50” value in data set [3] came to 1; in data set [6] it was 0.5. Besides, the selectivity ratio was 40 in [4] and more than 110 in data set [5].

`Cc1cccc([P+](Cc2ccc(C(=O)c3ccccc3)cc2)(c2cccc(C)c2)c2cccc(C)c2)c1.[Br-]`: the concentration giving a half-maximal response (EC50) amounted to 274 nM in [1] (setting [11]); 48200 nM in data set [10]; 2610 nM in the data set with L6 (Rattus norvegicus, L6, 72 h); 110 nM in data set [7] (Trypanosoma brucei, B48, 72 h); 150 nM in data set [8] (setting [12]); 170 nM in data set [9] (setting [13]). Moreover, the “Ratio EC50” value was determined as 0.8 in [3] and 0.7 in data set [6]. Besides, the selectivity ratio is 9.5 in [4] and 281 in data set [5].

As to `O=C(c1ccc(C[P+](c2ccccc2)(C2CCCCC2)C2CCCCC2)cc1)c1ccc(C[P+](c2ccccc2)(C2CCCCC2)C2CCCCC2)cc1.[Br-].[Br-]`, the EC50 was 320 nM in data set [1] (setting [11]); more than 300000 nM in data set [10]; 22900 nM in the data set on L6 (Rattus norvegicus, L6, 72 h); 290 nM in [7] (Trypanosoma brucei, B48, 72 h); 260 nM in data set [8] (setting [12]); 240 nM in [9] (setting [13]). Further, the “Ratio EC50” value was found to be 1.1 in [3] and 1.2 in [6]. For the same compound, the selectivity ratio is 72 in [4] and more than 1270 in data set [5].

Take `Cc1ccc([P+](Cc2ccc(C(=O)c3ccc(C[P+](c4ccccc4)(c4ccccc4)c4ccc(C)cc4)cc3)cc2)(c2ccccc2)c2ccccc2)cc1.[Br-].[Br-]`: the EC50 in data set [1] (setting [11]) came out at 260 nM; in data set [10] it was 261000 nM; in the data set with L6 (Rattus norvegicus, L6, 72 h), 16300 nM; in data set [7] (Trypanosoma brucei, B48, 72 h), 183 nM; in [8] (setting [12]) it was 182 nM; in data set [9] (setting [13]) it was 180 nM. Further, the “Ratio EC50” value in data set [3] and in [6] was 1 in each case. For the same compound, the values for the selectivity ratio in [4] and in data set [5] were 62 and 1450, respectively.

As for `COc1ccc([P+](Cc2ccc(C(=O)c3ccc(C[P+](c4ccc(OC)cc4)(c4ccc(OC)cc4)c4ccc(OC)cc4)cc3)cc2)(c2ccc(OC)cc2)c2ccc(OC)cc2)cc1.[Br-].[Br-]`, the EC50 in [1] (setting [11]) was 290 nM; in data set [10], 172000 nM; in the data set with L6 (Rattus norvegicus, L6, 72 h) it was 11800 nM; in data set [7] (Trypanosoma brucei, B48, 72 h), 230 nM; in data set [8] (setting [12]), 520 nM; in data set [9] (setting [13]), 320 nM. For the same compound, the “Ratio EC50” value in data set [3] is listed as 1.6; in data set [6], 0.7. Besides, the selectivity ratio in data set [4] is 40; in data set [5], 529.

Turning to `Cc1ccc(C[P+](c2ccccc2)(c2ccccc2)c2ccccc2)cc1.[Cl-]`, the EC50 in [1] (setting [11]) was 216 nM; in [10], more than 300000 nM; with L6 (Rattus norvegicus, L6, 72 h), 10400 nM; in data set [7] (Trypanosoma brucei, B48, 72 h), 23 nM; in data set [8] (setting [12]) it was 24 nM; in data set [9] (setting [13]), 23 nM. Also, the “Ratio EC50” value in [3] and in data set [6] was 1 throughout. The selectivity ratio in data set [4] is 48; in data set [5], more than 12500.

For `CCC[P+](Cc1ccc(Cc2ccc(C[P+](CCC)(c3ccccc3)c3ccccc3)cc2)cc1)(c1ccccc1)c1ccccc1.[Br-].[Br-]`, the EC50 in [1] (setting [11]) was 799 nM; in [10] it was more than 300000 nM; with L6 (Rattus norvegicus, L6, 72 h), 3270 nM; in data set [7] (Trypanosoma brucei, B48, 72 h) it was 430 nM; in data set [8] (setting [12]), 400 nM; in [9] (setting [13]), 373 nM. For the same compound, the “Ratio EC50” value in [3] and in data set [6] was 1.1 each time. Further, the selectivity ratio in [4] is 4.1; in data set [5], more than 800.

(Values after ChEMBL document CHEMBL2040794, “Synthesis and structure-activity analysis of new phosphonium salts with potent activity against African trypanosomes” (J Med Chem, 2012).)
